Assay results from ChEMBL document CHEMBL1134845, “Syntheses and biological activities of a novel group of steroidal derived inhibitors for human Cdc25A protein phosphatase” (J Med Chem, 2001).

Experiments:
[1] = target: Receptor-type tyrosine-protein phosphatase C, CD45 (Homo sapiens) (UniProt P08575); assay: Inhibitory activity tested against human CD45 receptor-type tyrosine-protein phosphatase C
PC-3 = assay: Growth inhibitory activity was determined against PC-3 cancer cell line of Prostate cancer; assay type: functional; details: Homo sapiens
Procedure, shortened: (§1)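 NCI 60 human tumour cell line screen run at the National Cancer Institute. Cell growth and viability read with the protein stain sulforhodamine B, which binds basic amino acids of cells left attached after washing. […] MG MID is the mean GI50 calculated over all panels.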

[2] = target: T1, M-phase inducer phosphatase 1 (Homo sapiens) (UniProt P30304); assay: (§2) Inhibitory activity tested against cell division cycle 25A (assay using fluorescein diphosphate (FDP) as substrate)
T1 sequence (whole entry): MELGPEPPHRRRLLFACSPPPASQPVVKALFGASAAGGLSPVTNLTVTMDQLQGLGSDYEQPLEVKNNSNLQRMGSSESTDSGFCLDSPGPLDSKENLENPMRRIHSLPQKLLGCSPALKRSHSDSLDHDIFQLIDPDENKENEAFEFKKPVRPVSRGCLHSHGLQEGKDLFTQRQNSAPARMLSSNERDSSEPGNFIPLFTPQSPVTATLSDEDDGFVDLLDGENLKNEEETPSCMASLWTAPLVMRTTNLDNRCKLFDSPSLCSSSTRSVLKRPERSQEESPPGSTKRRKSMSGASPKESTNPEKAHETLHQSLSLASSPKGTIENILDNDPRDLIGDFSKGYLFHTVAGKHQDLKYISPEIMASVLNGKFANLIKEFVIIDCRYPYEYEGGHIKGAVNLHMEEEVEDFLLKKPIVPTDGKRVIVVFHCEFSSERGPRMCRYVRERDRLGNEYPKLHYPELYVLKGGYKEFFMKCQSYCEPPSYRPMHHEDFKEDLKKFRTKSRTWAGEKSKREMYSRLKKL
Procedure, shortened: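 Recombinant human GST-Cdc25A fusion protein, each batch calibrated so that FDP was dephosphorylated linearly over 20 min. Fluorescein diphosphate was the substrate. Reactions ran 15 min at 25 °C in the dark and were stopped with sodium orthovanadate. Fluorescein monophosphate was read at 485 nm excitation and 530 nm emission. IC50 came from at least two independent runs, each in triplicate.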

HCC 2998 = assay: Growth inhibitory activity was determined against HCC2998 cancer cell line colon cancer; assay type: functional, Homo sapiens; details: Homo sapiens, HCC 2998
Procedure, shortened: as §1

U-251 = assay: Growth inhibitory activity was determined against U-251 cancer cell line of CNS cancer; assay type: functional; details: Homo sapiens
Procedure, shortened: as §1

SN12C [3] = assay: Growth inhibitory activity was determined against SN12C cancer cell line of renal cancer; assay type: functional; details: Homo sapiens
Procedure, shortened: as §1

SK-MEL-5 = assay: Growth inhibitory activity was determined against SK-MEL-5 cancer cell line of melanoma; assay type: functional, Homo sapiens; details: Homo sapiens, SK-MEL-5
Procedure, shortened: as §1

NCI/ADR-RES = assay: Growth inhibitory activity was determined against NCI/ADR-RES cancer cell line of Breast cancer; assay type: functional, Homo sapiens; details: Homo sapiens, NCI/ADR-RES
Procedure, shortened: as §1

NCI-H23 = assay: Growth inhibitory activity was determined against NCI-H23 cancer cell line of non-small cell lung cancer; assay type: functional, Homo sapiens; details: Homo sapiens, NCI-H23
Procedure, shortened: as §1

[4] = target: T1, M-phase inducer phosphatase 1 (Homo sapiens); assay: (§3) Inhibitory activity tested against cell division cycle 25A (assay using p-nitro phenyl phosphate (pNPP) as substrate)
LOX IMVI = assay: Growth inhibitory activity was determined against LOX IMVI cancer cell line of melanoma; assay type: functional, Homo sapiens; details: Homo sapiens, LOX IMVI
Procedure, shortened: as §1

COLO 205 = assay: Growth inhibitory activity was determined against COLO 205 cancer cell line colon cancer; assay type: functional, Homo sapiens; details: Homo sapiens, COLO 205
Procedure, shortened: as §1

OVCAR-8 [5] = assay: Growth inhibitory activity was determined against OVCAR-8 cancer cell line of Ovarian cancer; assay type: functional; details: Homo sapiens
Procedure, shortened: as §1

A549 = assay: Growth inhibitory activity was determined against A549/ATCC cancer cell line of non-small cell lung cancer; assay type: functional, Homo sapiens; details: Homo sapiens, A549
Procedure, shortened: as §1

HT-29 [6] = assay: Growth inhibitory activity was determined against HT-29 cancer cell line colon cancer; assay type: functional, Homo sapiens; details: Homo sapiens, HT-29
Procedure, shortened: as §1

T47D = assay: Growth inhibitory activity was determined against T-47D cancer cell line of Breast cancer; assay type: functional, Homo sapiens; details: Homo sapiens, T47D
Procedure, shortened: as §1

UO-31 [7] = assay: Growth inhibitory activity was determined against UO-31 cancer cell line of renal cancer; assay type: functional; details: Homo sapiens
Procedure, shortened: as §1

786-0 [8] = assay: Growth inhibitory activity was determined against 786-0 cancer cell line of renal cancer; assay type: functional; details: Homo sapiens
Procedure, shortened: as §1

BT-549 (Homo sapiens) = assay: Growth inhibitory activity was determined against BT-549 cancer cell line of Breast cancer; details: Homo sapiens, BT-549
SF-539 = assay: Growth inhibitory activity was determined against SF-539 cancer cell line of CNS cancer; assay type: functional; details: Homo sapiens
Procedure, shortened: as §1

OVCAR-3 [9] = assay: Growth inhibitory activity was determined against OVCAR-3 cancer cell line of Ovarian cancer; assay type: functional; details: Homo sapiens
Procedure, shortened: as §1

SF-268 = assay: Growth inhibitory activity was determined against SF-268 cancer cell line of CNS cancer; assay type: functional; details: Homo sapiens
Procedure, shortened: as §1

OVCAR-8 [10] = assay: Growth inhibitory activity was determined against OVCAR-8 cancer cell lines of Ovarian cancer; assay type: functional; details: Homo sapiens
Procedure, shortened: as §1

[11] = target: T2, M-phase inducer phosphatase 1 (Homo sapiens, UniProt P30304); assay: as §2
T2 sequence (P30304 whole entry): T1 sequence (whole entry)
Procedure, shortened: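 Recombinant human GST-Cdc25A fusion protein, each batch calibrated so that FDP was dephosphorylated linearly over 20 min. Fluorescein diphosphate was the substrate. Reactions ran 15 min at 25 °C in the dark and were stopped with sodium orthovanadate. IC50 came from at least two independent runs, each in triplicate.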

NCI-H522 = assay: Growth inhibitory activity was determined against NCI-H522 cancer cell line of non-small cell lung cancer; assay type: functional; details: Homo sapiens
Procedure, shortened: as §1

[12] = target: T2, M-phase inducer phosphatase 1; assay: as §3
[13] = target: Receptor-type tyrosine-protein phosphatase C, CD45 (Homo sapiens) (UniProt P08575); assay: Inhibitory activity tested against human CD45 (receptor-type tyrosine-protein phosphatase C)
OVCAR-3 [14] = assay: Growth inhibitory activity was determined against OVCAR-3 cancer cell lines of Ovarian cancer; assay type: functional; details: Homo sapiens
Procedure, shortened: as §1

UO-31 [15] = assay: Growth inhibitory activity was determined against UO-31 cancer cell line of Renal cancer; assay type: functional; details: Homo sapiens
Procedure, shortened: as §1

HT-29 [16] = assay: Inhibition of colon cancer in HT-29 cancer cell lines; assay type: functional; details: Homo sapiens
Procedure, shortened: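 Soft agar clonogenic assay of anchorage-independent growth, using HT-29 colon and A549 lung adenocarcinoma cells. The value is the compound concentration that cut colony number to 50% of control.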

SN12C [17] = assay: Growth inhibitory activity was determined against SN12C cancer cell line of Renal cancer; assay type: functional; details: Homo sapiens
Procedure, shortened: as §1

786-0 [18] = assay: Growth inhibitory activity was determined against 786-0 cancer cell line of Renal cancer; assay type: functional; details: Homo sapiens
Procedure, shortened: as §1

[19] = target: T3, Receptor-type tyrosine-protein phosphatase C (Homo sapiens, UniProt P08575); assay: Inhibitory activity tested against Human CD45 Phosphatase (assay using p-nitrophenyl phosphate (pNPP) as substrate)
T3 sequence (P08575 whole entry): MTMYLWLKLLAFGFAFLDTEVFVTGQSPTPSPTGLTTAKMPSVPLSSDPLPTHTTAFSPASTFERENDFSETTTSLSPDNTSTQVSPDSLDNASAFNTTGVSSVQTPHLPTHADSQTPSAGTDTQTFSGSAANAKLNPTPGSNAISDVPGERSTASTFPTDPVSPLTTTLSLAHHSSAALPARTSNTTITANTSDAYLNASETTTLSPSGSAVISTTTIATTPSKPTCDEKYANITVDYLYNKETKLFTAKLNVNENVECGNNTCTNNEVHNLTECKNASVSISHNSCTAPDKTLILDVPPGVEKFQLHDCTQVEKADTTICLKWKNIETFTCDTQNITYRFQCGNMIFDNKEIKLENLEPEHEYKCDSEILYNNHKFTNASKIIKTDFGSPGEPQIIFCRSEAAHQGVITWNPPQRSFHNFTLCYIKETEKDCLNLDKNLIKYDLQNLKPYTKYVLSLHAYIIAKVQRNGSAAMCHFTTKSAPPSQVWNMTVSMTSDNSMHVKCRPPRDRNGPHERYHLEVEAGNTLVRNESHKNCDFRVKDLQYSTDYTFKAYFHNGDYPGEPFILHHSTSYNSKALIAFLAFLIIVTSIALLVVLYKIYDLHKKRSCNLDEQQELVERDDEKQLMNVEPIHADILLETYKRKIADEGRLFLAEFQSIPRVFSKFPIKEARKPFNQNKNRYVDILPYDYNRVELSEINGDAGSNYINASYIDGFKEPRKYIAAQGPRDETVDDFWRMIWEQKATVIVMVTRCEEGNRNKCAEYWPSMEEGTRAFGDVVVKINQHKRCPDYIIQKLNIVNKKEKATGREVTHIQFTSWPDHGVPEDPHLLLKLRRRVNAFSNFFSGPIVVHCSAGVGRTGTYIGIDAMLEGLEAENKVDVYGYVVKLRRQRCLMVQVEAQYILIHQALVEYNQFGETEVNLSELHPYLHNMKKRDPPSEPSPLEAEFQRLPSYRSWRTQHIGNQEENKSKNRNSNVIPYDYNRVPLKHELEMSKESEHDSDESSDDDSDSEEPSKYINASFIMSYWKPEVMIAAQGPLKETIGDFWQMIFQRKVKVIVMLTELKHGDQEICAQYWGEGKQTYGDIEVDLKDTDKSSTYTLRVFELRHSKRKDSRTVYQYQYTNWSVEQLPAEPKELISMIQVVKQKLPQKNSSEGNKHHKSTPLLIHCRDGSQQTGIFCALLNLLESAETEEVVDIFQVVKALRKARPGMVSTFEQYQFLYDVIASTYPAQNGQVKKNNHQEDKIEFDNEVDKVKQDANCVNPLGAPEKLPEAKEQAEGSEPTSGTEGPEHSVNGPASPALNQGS

Row | SMILES | GI50 (PC-3) [µM] | GI50 (HCC 2998) [µM] | GI50 (U-251) [µM] | GI50 (SN12C [3]) [µM] | GI50 (SK-MEL-5) [µM] | GI50 (NCI/ADR-RES) [µM] | GI50 (NCI-H23) [µM] | GI50 (LOX IMVI) [µM] | GI50 (COLO 205) [µM] | GI50 (OVCAR-8 [5]) [µM] | GI50 (A549) [µM] | GI50 (HT-29 [6]) [µM] | GI50 (T47D) [µM] | GI50 (UO-31 [7]) [µM] | GI50 (786-0 [8]) [µM] | GI50 (BT-549 (Homo sapiens)) [µM] | GI50 (SF-539) [µM] | GI50 (OVCAR-3 [9]) [µM] | GI50 (SF-268) [µM] | GI50 (NCI-H522) [µM] | further results
1 | C=C(CCCCC#N)[C@H]1CC[C@]2(C)[C@@H]([C@H](C)CCCC(C)C)CC[C@H]2[C@@H]1CC(=O)O | 7.36 | 6.33 | 6.49 | 6.9 | 5.98 | 5.66 | 5.12 | 4.92 | 5.1 | 4.78 | 5.21 | 7.77 | 8.39 | 9.41 | 11.5 | 5.62 | 4.5 | 6.64 | – | – | IC50 [1]: 12.2 µM; IC50 [2]: 2.2 µM; IC50 [4]: 8.3 µM
2 | CC(C)CCC[C@@H](C)[C@H]1CC[C@H]2[C@@H]3CC(=O)O[C@](C)(CCCCC(=O)O)[C@H]3CC[C@]12C | 7.21 | 4.43 | 6.28 | 8.3 | 9.69 | 5.55 | 4.92 | – | 6.13 | – | 8.3 | 7.76 | 7.3 | 11 | 8.44 | 4.19 | 14.6 | – | > 25 | > 25 | GI50 (OVCAR-8 [10]): 5.13 µM; IC50 [11]: 5.1 µM; IC50 [12]: 11.6 µM; IC50 [13]: > 100 µM; GI50 (OVCAR-3 [14]): 5.78 µM
3 | CC(C)CCC[C@@H](C)[C@H]1CC[C@H]2[C@@H]3CC(=O)O[C@](C)(CCCCC#N)[C@H]3CC[C@]12C | 5.51 | 4.71 | 5.04 | – | 5.1 | – | 5.63 | 5.35 | 4.75 | 5.19 | 5.51 | – | 4.92 | – | – | 5.89 | 5.17 | 4.73 | > 25 | > 25 | GI50 (UO-31 [15]): 0.47 µM; GI50 (HT-29 [16]): 4.05 µM; GI50 (SN12C [17]): 4.38 µM; GI50 (786-0 [18]): 4.3 µM
4 | CC(C)CCC[C@@H](C)[C@H]1CC[C@H]2[C@@H]3CC[C@H]4C[C@@H](OC(=S)S)CC[C@]4(C)[C@H]3CC[C@]12C | – | – | – | – | – | – | – | – | – | – | – | – | – | – | – | – | – | – | – | – | IC50 [19]: > 100 µM; IC50 [11]: 1.1 µM; IC50 [12]: 11.7 µM
5 | CC(C)CCCC(C)[C@H]1CC[C@H]2[C@H](CC(=O)O)[C@@H]([C@@]3(C)CC[C@@H](CC#N)O3)CC[C@]12C (stereo not given in full) | 7.77 | 5.1 | 6.01 | 5.4 | 10.8 | 5.44 | 5.75 | 6.23 | 5.26 | – | 8.25 | 5.52 | 8.41 | 15.3 | 9.23 | 5.05 | 19.5 | – | 2.86 | 0.94 | GI50 (OVCAR-8 [10]): 4.76 µM; GI50 (OVCAR-3 [14]): 5.66 µM
